Drawing on ChEMBL document CHEMBL1133667, “A structure-affinity relationship study on derivatives of N-[2-[4-(4-Chlorophenyl)piperazin-1-yl]ethyl]-3-methoxybenzamide, a high-affinity and selective D(4) receptor ligand” (J Med Chem, 2000), this text covers Ki and inhibition for 13 compounds.

The target of test [1] is T1, Adrenergic receptor alpha-1 (Rattus norvegicus, UniProt P15823+P23944+P43140).
T1 sequence (P15823 whole entry): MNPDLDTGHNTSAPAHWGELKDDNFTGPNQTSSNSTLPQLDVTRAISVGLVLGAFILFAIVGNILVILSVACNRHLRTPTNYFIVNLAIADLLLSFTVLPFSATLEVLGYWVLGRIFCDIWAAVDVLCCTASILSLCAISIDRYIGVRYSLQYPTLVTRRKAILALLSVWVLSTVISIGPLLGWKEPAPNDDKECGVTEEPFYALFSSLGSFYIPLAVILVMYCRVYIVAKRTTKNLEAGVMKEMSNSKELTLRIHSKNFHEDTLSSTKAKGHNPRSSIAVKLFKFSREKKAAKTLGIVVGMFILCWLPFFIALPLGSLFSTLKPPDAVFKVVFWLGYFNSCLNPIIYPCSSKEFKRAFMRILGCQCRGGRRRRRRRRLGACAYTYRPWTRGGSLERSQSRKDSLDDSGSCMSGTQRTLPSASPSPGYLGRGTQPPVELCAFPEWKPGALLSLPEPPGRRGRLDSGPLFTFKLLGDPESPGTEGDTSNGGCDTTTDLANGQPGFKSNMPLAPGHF
T1 sequence (P23944 whole entry): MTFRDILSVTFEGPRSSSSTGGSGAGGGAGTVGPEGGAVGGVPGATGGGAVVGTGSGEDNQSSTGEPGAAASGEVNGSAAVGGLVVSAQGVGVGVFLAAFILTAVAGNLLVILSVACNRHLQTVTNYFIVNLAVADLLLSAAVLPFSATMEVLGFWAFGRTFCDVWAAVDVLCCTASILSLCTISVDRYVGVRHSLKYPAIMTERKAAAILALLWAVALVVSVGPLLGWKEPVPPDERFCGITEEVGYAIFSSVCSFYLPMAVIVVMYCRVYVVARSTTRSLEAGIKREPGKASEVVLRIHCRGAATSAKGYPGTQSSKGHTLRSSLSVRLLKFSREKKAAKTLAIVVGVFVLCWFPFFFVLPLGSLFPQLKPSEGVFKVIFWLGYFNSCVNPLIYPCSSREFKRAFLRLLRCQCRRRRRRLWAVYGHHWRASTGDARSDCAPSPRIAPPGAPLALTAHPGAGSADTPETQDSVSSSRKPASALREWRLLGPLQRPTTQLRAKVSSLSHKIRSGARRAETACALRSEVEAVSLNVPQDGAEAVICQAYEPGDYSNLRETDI
T1 sequence (P43140 whole entry): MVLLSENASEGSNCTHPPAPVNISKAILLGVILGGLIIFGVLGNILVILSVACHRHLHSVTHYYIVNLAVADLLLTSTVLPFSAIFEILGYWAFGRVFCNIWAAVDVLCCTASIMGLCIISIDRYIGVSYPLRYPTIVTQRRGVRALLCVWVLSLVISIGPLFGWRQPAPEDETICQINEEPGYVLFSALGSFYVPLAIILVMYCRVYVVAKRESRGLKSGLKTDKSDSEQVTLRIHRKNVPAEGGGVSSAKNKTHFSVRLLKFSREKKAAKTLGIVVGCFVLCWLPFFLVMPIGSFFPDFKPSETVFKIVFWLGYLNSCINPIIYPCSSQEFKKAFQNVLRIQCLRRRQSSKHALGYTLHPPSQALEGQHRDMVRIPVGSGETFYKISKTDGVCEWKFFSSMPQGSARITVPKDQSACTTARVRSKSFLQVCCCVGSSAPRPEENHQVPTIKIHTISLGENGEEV
The experiment in a line: In vitro binding affinity towards alpha-1 adrenergic receptor by using [3H]prazosin in rat brain cortex membranes. The class given is cell membranes.

The target in test [2] is T2, D(2) dopamine receptor (Homo sapiens, UniProt P14416). The experiment in a line: In vitro binding affinity at human Dopamine receptor D2 (long) by [3H]spiroperidol displacement.
T2 sequence (P14416 whole entry): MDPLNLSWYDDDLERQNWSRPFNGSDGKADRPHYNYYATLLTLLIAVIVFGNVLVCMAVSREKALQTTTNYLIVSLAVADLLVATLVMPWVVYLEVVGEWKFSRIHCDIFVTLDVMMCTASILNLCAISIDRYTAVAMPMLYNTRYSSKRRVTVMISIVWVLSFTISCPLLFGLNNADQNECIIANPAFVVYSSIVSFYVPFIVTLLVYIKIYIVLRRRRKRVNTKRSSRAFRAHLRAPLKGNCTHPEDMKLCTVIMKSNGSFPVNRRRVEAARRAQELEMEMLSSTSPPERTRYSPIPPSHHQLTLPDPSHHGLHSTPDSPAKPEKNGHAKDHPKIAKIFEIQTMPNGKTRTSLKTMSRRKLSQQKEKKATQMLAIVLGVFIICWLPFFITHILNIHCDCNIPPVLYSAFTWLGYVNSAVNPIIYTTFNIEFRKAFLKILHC
For test [3], the target named is T3, Adrenergic receptor alpha-1 (Rattus norvegicus) (UniProt P15823+P23944+P43140). Kind of test: (§1) Tested in vitro for % inhibition against alpha-1 adrenergic receptor. The class given is protein assay. Set-up: concentration or dose not given beside the values. The note with it: concentration not given here. Summed up:
(§2)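 Drug at 10^-5–10^-11 M, 50 min at 25 °C. Filtered on GF/B filters presoaked in 0.5% polyethylenimine. Nonspecific binding with 1 µM prazosin. Percentage inhibition of specific binding reported at the stated concentration.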

The target of a further test is T4, D(4) dopamine receptor (Homo sapiens, UniProt P21917).
T4 sequence (P21917 whole entry): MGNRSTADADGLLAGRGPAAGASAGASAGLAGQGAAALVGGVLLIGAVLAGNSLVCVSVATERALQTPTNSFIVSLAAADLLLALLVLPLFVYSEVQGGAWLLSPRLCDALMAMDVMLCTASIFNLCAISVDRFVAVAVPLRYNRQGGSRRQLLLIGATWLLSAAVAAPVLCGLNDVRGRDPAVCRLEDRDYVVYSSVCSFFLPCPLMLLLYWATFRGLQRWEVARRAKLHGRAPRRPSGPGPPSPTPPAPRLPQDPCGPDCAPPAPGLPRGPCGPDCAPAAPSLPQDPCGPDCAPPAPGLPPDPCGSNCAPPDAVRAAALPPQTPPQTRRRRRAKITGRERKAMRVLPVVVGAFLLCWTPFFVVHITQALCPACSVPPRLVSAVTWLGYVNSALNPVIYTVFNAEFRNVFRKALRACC
The experiment in a line: In vitro binding affinity at human Dopamine receptor D4.4 by [3H]YM-09151-2 displacement.

The target of test [4] is T5, 5-hydroxytryptamine receptor 1A (Rattus norvegicus, UniProt P19327).
T5 sequence (P19327 whole entry): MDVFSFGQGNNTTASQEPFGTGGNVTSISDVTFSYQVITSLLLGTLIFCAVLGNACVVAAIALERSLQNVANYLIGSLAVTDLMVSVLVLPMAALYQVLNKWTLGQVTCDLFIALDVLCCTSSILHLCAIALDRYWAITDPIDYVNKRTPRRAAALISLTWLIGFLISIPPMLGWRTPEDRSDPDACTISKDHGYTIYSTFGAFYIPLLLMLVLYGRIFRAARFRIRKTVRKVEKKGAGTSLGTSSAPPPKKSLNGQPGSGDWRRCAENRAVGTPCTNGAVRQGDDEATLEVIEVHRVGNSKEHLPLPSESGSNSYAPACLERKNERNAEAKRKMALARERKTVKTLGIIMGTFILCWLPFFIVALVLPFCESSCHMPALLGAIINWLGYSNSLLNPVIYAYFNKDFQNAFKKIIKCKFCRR
The experiment in a line: In vitro binding affinity at 5-hydroxytryptamine receptor 1A receptor in rat hippocampal membranes by [3H]8-OH-DPAT displacement. The test is classed as cell membranes, Hippocampus.

For test [5], the target named is T3, Adrenergic receptor alpha-1 (Rattus norvegicus). The experiment in a line: Tested in vitro for %inhibition against alpha-1 adrenergic receptor. The class given is protein assay. The note with it: concentration not given here. Summed up:
as §2

For test [6] the target is unchanged. The description is as §1. The test is classed as protein assay. The conditions noted are these: concentration not given here. Summed up: as §2
Test [7] concerns the target T6, 5-hydroxytryptamine receptor 1A (Rattus norvegicus) (UniProt P19327).
T6 sequence (whole entry): T5 sequence (P19327 whole entry)
The experiment in a line: Tested in vitro for % inhibition against (serotonin)5-HT 1A receptor. The conditions noted are these: concentration not given here.

Test [8] deals with T2, D(2) dopamine receptor. The experiment in a line: In vitro binding affinity towards human Dopamine receptor D2L, using [3H]spiroperidol radioligand in Sf9 baculovirus expression.

On to `COc1cccc(CNCCN2CCN(c3ccc(Cl)cc3)CC2)c1`, for which the inhibition constant Ki (usually a measure of affinity in units of concentration, obtained from inhibition or displacement) in test [1] is more than 850 nM; on D(2) dopamine receptor [2], 5000 nM; at D(4) dopamine receptor, 23 nM; in test [4] it was more than 850 nM. The inhibition (in general, the relative decrease from the control value, in per cent) in [3] was found to be 12%.

Turning to `COc1ccc2c(c1)C(NCCN1CCN(c3ccc(Cl)cc3)CC1)CCC2` (stereo unspecified), the inhibition constant Ki is more than 850 nM in [1], 262 nM on D(2) dopamine receptor [2], 46 nM at D(4) dopamine receptor and more than 850 nM in [4]. In [3], the inhibition was determined as 37%.

Take `COc1cccc(CCCCN2CCN(c3ccc(Cl)cc3)CC2)c1`: the Ki in test [1] was more than 850 nM; on D(2) dopamine receptor [2] it was 2740 nM; on D(4) dopamine receptor, 204 nM; in test [4], 514 nM. This compound displayed an inhibition in test [5] of 25%.

For the compound `COc1ccc2c(c1)C(CCCN1CCN(c3ccc(Cl)cc3)CC1)CCC2` (stereo unspecified), the Ki in test [1] was more than 850 nM; on D(2) dopamine receptor [2] it was 980 nM; on D(4) dopamine receptor it was 391 nM; in test [4], 708 nM. Further, in test [3], the inhibition worked out at 19%.

On to `COc1cccc(NC(=O)CCN2CCN(c3ccc(Cl)cc3)CC2)c1`, for which the inhibitory constant (Ki) in test [1] amounted to 303 nM; on D(2) dopamine receptor [2], 282 nM; at D(4) dopamine receptor, 42 nM; in test [4], 859 nM.

`COc1cccc(C(=O)N(C)CCN2CCN(c3ccc(Cl)cc3)CC2)c1`: the values for the inhibition in test [6] and in [7] were 22% and 18%, respectively. For the same compound, the inhibitory constant (Ki) in test [1] was more than 850 nM; at D(2) dopamine receptor [2], more than 850 nM; on D(4) dopamine receptor, 180 nM; in test [4], more than 850 nM.

Take `COc1cccc(C(=O)CCCCN2CCN(c3ccc(Cl)cc3)CC2)c1`: the Ki in test [1] is 146 nM; at D(2) dopamine receptor [2] it was more than 850 nM; on D(4) dopamine receptor it was 21 nM; in test [4], 37 nM.

`COc1cccc2c1CCN(CCN1CCN(c3ccc(Cl)cc3)CC1)C2=O`: the inhibitory constant (Ki) in test [1] is 631 nM; at D(2) dopamine receptor [8], 3.17 µM; on D(4) dopamine receptor, 42 nM; in [4], 451 nM.

In the case of `COc1cccc(C(=O)CCCCCN2CCN(c3ccc(Cl)cc3)CC2)c1`, the Ki in test [1] was 678 nM; at D(2) dopamine receptor [2], more than 850 nM; on D(4) dopamine receptor, 280 nM; in [4], 45 nM.

Take `COc1ccc2c(c1)C(=O)N(CCN1CCN(c3ccc(Cl)cc3)CC1)CC2`: the inhibition constant Ki was more than 850 nM in [1], 3960 nM at D(2) dopamine receptor [2], 141 nM on D(4) dopamine receptor and 11 nM in [4]. Further, the inhibition in [3] was found to be 33%.

Turning to `COc1cccc(C(=O)CCCN2CCN(c3ccc(Cl)cc3)CC2)c1`, the Ki came out at 908 nM in test [1], 2550 nM on D(2) dopamine receptor [2], 4 nM at D(4) dopamine receptor and 183 nM in test [4].

On to `COc1cccc2c1CCCC2CCCN1CCN(c2ccc(Cl)cc2)CC1` (stereo unspecified), for which the Ki is more than 850 nM in [1], 3400 nM on D(2) dopamine receptor [2], 416 nM on D(4) dopamine receptor and 105 nM in test [4]. Moreover, the inhibition in [3] was 34%.

As for `COc1cccc2c1CCCC2NCCN1CCN(c2ccc(Cl)cc2)CC1.Cl.Cl` (stereo unspecified), the inhibition constant Ki is more than 850 nM in test [1], 3180 nM on D(2) dopamine receptor [2], 32 nM on D(4) dopamine receptor and 821 nM in test [4]. In test [3], the inhibition turned out to be 27%.
